Measurements published in ChEMBL document CHEMBL1149211, “Synthesis of 1,7-annulated indoles and their applications in the studies of cyclin dependent kinase inhibitors” (Bioorg Med Chem Lett, 2004).
Values after ≈ are worked out from the molar mass of the structure shown.

Tests used:
[1] = biological target: T1, Cyclin-dependent kinase 4/cyclin D1 (Homo sapiens, UniProt P11802); test: Inhibition of Cyclin D1-cyclin-dependent kinase 4.; format: protein-complex assay
Method in brief: (§1)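 Cyclin D1/CDK4 enzyme inhibition determined by measuring phosphorylation of Rb protein; staurosporine included as standard; IC50 derived.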

HCT-116 [2] = test: Antiproliferative activity against HCT116 (human colon carcinoma) cell line.; format: functional, cell-based
NCI-H460 = test: Antiproliferative activity against NCIH-460 (human lung) cell line.; format: functional, cell-based
[3] = Solubility measured in 10% solution in EtOH.; format: physicochemical; settings: read-out: S
Method in brief: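 Solubility determined in 10% solutol in ethanol.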

[4] = biological target: Cyclin-dependent kinase 2/cyclin E (Homo sapiens, UniProt P24941); test: Inhibition of Cyclin E-cyclin-dependent kinase 2 mediated RbING-phosphorylation; format: protein-complex assay
Method in brief: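 Cyclin E/CDK2 enzyme assay following substrate phosphorylation, with Rb^ING as substrate; staurosporine run as standard; IC50 reported.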

[5] = biological target: Cyclin-dependent kinase 4 (Homo sapiens) (UniProt P11802); test: Inhibition of CDK4-specific Rb-S780 phosphorylation of HCT116 cells at 2xIC50 for 24 hr; format: functional, cell-based; settings: HCT-116
Chain of Cyclin-dependent kinase 4 (Homo sapiens) (P11802 whole entry): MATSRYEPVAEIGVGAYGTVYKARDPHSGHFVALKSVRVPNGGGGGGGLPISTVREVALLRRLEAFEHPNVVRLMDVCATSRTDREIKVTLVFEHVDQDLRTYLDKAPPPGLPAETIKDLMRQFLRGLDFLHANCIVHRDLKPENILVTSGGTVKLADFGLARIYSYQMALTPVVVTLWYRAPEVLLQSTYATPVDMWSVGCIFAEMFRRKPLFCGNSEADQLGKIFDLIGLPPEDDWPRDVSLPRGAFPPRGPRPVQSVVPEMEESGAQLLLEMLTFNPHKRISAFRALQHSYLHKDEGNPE
Method in brief: (§2)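 HCT-116 colon carcinoma cells treated 24 h with compound at 1× and 2× its antiproliferation IC50; Rb phosphorylation at Ser780 measured by Western blot with phospho-specific antibody; value expressed as % pRb inhibition.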

[6] = biological target: Cyclin-dependent kinase 4 (Homo sapiens) (UniProt P11802); test: Inhibition of CDK4-specific Rb-S780 phosphorylation of HCT116 cells at 1xIC50 for 24 hr; format: functional, cell-based; settings: HCT-116; method in brief: as §2
HCT-116 [7] = test: G1 cell cycle arrest (fold increase over control) in HCT116 cells at 3*IC50; format: functional, Homo sapiens
Method in brief: (§3)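 HCT-116 cells exposed to compound for 24 h, then analysed by flow cytometry; G1 arrest expressed as fold increase of G1 population over untreated control.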

HCT-116 [8] = test: G1 cell cycle arrest (fold increase over control) in HCT116 cells at IC50; format: functional, Homo sapiens; method in brief: as §3
[9] = biological target: cAMP-dependent protein kinase (PKA) (Homo sapiens, UniProt P22694+P17612+P22612); test: Inhibition of protein kinase A mediated histone phosphorylation; format: protein assay
Method in brief: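 PKA enzyme assay measuring phosphorylation of histone substrate; staurosporine used as standard; IC50 reported.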

[10] = biological target: T1, Cyclin-dependent kinase 4/cyclin D1; test: Inhibition of Cyclin D1-cyclin-dependent kinase 4 mediated Rb21-phosphorylation; format: protein-complex assay; settings: in the assay text read “RbING-phosphorylation” for “Rb21-phosphorylation”; method in brief: as §1

T1 sequence (P11802 whole entry): as above
T1 sequence (P24385 whole entry, further chain): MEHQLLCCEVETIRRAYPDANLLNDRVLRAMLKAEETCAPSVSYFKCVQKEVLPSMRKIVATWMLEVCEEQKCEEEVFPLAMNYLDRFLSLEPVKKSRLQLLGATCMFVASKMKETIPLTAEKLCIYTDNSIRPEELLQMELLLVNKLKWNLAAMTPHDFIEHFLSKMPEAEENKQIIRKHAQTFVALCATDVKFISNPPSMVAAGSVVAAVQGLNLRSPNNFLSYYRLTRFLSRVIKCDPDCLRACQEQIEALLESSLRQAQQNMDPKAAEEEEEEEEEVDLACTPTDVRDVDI

Row | IC50 [1] | IC50 (HCT-116 [2]) | IC50 (NCI-H460) | solubility [3] | IC50 [4] | inhibition [5] | inhibition [6] | IC50 [9] | IC50 [10] | Compound | Fold increase (HCT-116 [7]) | Fold increase (HCT-116 [8])
1 | 671 nM | > 10000 nM | > 10000 nM | – | – | – | – | – | – | COC(=O)CC(NCC1Cc2cccc3c(C4=C(c5c[nH]c6cc(F)ccc56)C(=O)NC4=O)cn(c23)C1)C(=O)OC (stereo not given) | – | –
2 | 22 nM | 360 nM | 430 nM | 890 µg/mL (≈ 2150 µM) | 141 nM | 53% | 25% | > 2 µM | – | O=C1NC(=O)c2c1c1c3ccc(F)cc3[nH]c1c1c2c2cccc3c2n1CC(CO)C3 (stereo not given) | 2.32 | 1.67
3 | 18 nM | 920 nM | 820 nM | 570 µg/mL (≈ 1440 µM) | 219 nM | 65% | 53% | 0.858 µM | – | O=C1NC(=O)c2c1c1c3ccccc3[nH]c1c1c2c2cccc3c2n1C(CO)CC3 (stereo not given) | 1.51 | 1.32
4 | – | > 10000 nM | > 10000 nM | – | – | – | – | – | > 2000 nM | NC(=O)[C@@H]1CCCN1CC1Cc2cccc3c(C4=C(c5c[nH]c6cc(F)ccc56)C(=O)NC4=O)cn(c23)C1 (stereo not given in full) | – | –
5 | 71 nM | 910 nM | 960 nM | 120 µg/mL (≈ 303 µM) | 217 nM | 55% | 21% | > 2 µM | – | O=C1NC(=O)c2c1c1c3ccccc3[nH]c1c1c2c2cccc3c2n1CC(CO)C3 (stereo not given) | 1.95 | 2.04
6 | 210 nM | 1250 nM | 1720 nM | – | – | – | – | > 2 µM | – | O=C1NC(=O)c2c1c1c3ccccc3ccc1c1c2c2cccc3c2n1CCC3CO (stereo not given) | 1.3 | 1.2
7 | 72 nM | 940 nM | 740 nM | – | > 2000 nM | – | – | > 2 µM | – | O=C1NC(=O)c2c1c1c3ccccc3ccc1c1c2c2cccc3c2n1CC(CO)C3 (stereo not given) | 1.64 | 1.14
8 | 10 nM | 500 nM | 360 nM | 830 µg/mL (≈ 1750 µM) | > 2000 nM | 74% | 56% | > 2 µM | – | O=C1NC(=O)c2c1c1c3ccc(Br)cc3[nH]c1c1c2c2cccc3c2n1CC(CO)C3 (stereo not given) | – | 1.6
9 | 8 nM | 1730 nM | 5150 nM | – | – | – | – | 0.383 µM | – | CNCC1Cc2cccc3c(C4=C(c5c[nH]c6cc(F)ccc56)C(=O)NC4=O)cn(c23)C1.Cl (stereo not given) | – | –
10 | 15 nM | 1830 nM | 1960 nM | 490 µg/mL (≈ 1150 µM) | 284 nM | 77% | 69% | > 2 µM | – | COc1ccc2c(c1)[nH]c1c2c2c(c3c4cccc5c4n(c13)CC(CO)C5)C(=O)NC2=O (stereo not given) | 2 | 1.8
11 | 23 nM | 1250 nM | 690 nM | 4810 µg/mL (≈ 10400 µM) | – | – | – | > 2 µM | – | O=C1NC(=O)c2c1c1c3ccc(C(F)(F)F)cc3[nH]c1c1c2c2cccc3c2n1CC(CO)C3 (stereo not given) | 1.47 | 1.34
12 | 898 nM | 770 nM | 4750 nM | – | – | – | – | – | – | CN(C)CC1Cc2cccc3c(C4=C(c5c[nH]c6ccccc56)C(=O)NC4=O)cn(c23)C1 (stereo not given) | 1.17 | 1
13 | 64 nM | 3270 nM | 5650 nM | – | – | – | – | > 20 µM | – | O=C1NC(=O)C(c2cn3c4c(cccc24)CC(CCl)C3)=C1c1c[nH]c2cc(F)ccc12 (stereo not given) | – | –
14 | 2 nM | 820 nM | 260 nM | 620 µg/mL (≈ 1500 µM) | 79 nM | – | – | 3.02 µM | – | O=C1NC(=O)c2c1c1c3ccc(F)cc3[nH]c1c1c2c2cccc3c2n1C(CO)CC3 (stereo not given) | 2.12 | 1.7
15 | 126 nM | 540 nM | 330 nM | 1070 µg/mL (≈ 2610 µM) | – | 85% | 71% | – | – | O=C1NC(=O)c2c1c1c3ccccc3[nH]c1c1c2c2cccc3c2n1CC(CO)CC3 (stereo not given) | 1.9 | 1.8
16 | 84 nM | 680 nM | 210 nM | – | 650 nM | – | – | – | – | Cn1ccc2ccc3c(c4c(c5c6cccc7c6n(c35)CC(CO)C7)C(=O)NC4=O)c21 (stereo not given) | 2.25 | 1.13
17 | 175 nM | 1120 nM | 540 nM | 2780 µg/mL (≈ 6840 µM) | – | – | – | > 2 µM | – | O=C1NC(=O)c2c1c1c3ccccc3ccc1c1c2c2cccc3c2n1C(CO)CC3 (stereo not given) | 1.32 | 1.17
18 | 31 nM | 370 nM | 540 nM | – | – | 23% | 0% | > 2 µM | – | O=C1NC(=O)c2c1c1c3ccccc3[nH]c1c1c2c2cccc3c2n1CCC3CO (stereo not given) | 1.44 | 1.17
